Legend:
Format in all cases: functional, cell-based
HL-60 [1] = test: Cytotoxicity against human HL60 after 20 hrs by WST1 assay; settings: HL-60, 20 h
Procedure, shortened: (§1)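 WST-1 cell viability read-out after 2.5, 20 and 72 h exposure; compounds tested over 0.5 to 80 µM. Cells: CD4+ Jurkat T-cells (ATCC TIB-152), Bcl-2-transfected Jurkat, and HL-60 (ATCC CCL-240). Maximal standard deviation 10% (absolute).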

Jurkat [2] = test: Cytotoxicity against human Jurkat T cells after 20 hrs by WST1 assay; procedure, shortened: as §1
Jurkat [3] = test: Cytotoxicity against human Jurkat T cells overexpressing Bcl2 after 20 hrs by WST1 assay; procedure, shortened: as §1
HL-60 [4] = test: Induction of apoptosis in human HL60 cells by FACS
Procedure, shortened: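 HL-60 cells (10^6 per sample) exposed 24 h, washed in cold PBS with 1% bovine calf serum and spun at 200g, 4 °C. Staining with annexin V-FITC (2 µg/mL) in HEPES binding buffer, pH 7.4, 10 min on ice in the dark, then 1 µg PI per tube. Flow cytometry within 20 min; annexin V-FITC-positive cells in the gated population scored apoptotic. Taxol 500 nM positive control, untreated negative control.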

Compound | IC50 (HL-60 [1]) [µM] | IC50 (Jurkat [2]) [µM] | IC50 (Jurkat [3]) [µM] | Activity (HL-60 [4])
CC#CC#C/C=C1/O[C@@]2(OC=C[C@H]2OC(C)=O)[C@@H](O)[C@@H]1Cl [FLOSCULIN A] | 18.9 | 13.2 | 19.1 | 
CC#CC#C/C=C1\C=CC2(CCC(OC)O2)O1 (racemic) [FLOSCULIN B] | 18.3 | 15.2 | 19.2 | 
CC#CC#C/C=C1\C=C[C@@]2(CCCO2)O1 | 16.2 | 11.2 | 14.1 | 
CC#CC#C/C=C1/C=C[C@@]2(CC=CO2)O1 | 5.6 | 3.8 | 7.2 | 
CC#CC#C/C=C1\C=C[C@]2(OC=CC2OC(C)=O)O1 (stereo partly drawn) | 4 | 6.4 | 6.9 | Dose-dependent effect
C=C1C(=O)O[C@@H]2C[C@@H](C)[C@@H]3C=CC(=O)[C@@]3(C)[C@@H](O)[C@H]12 [HELENALIN] | 0.7 | 0.46 |  | 
CC#CC#C/C=C1/C=C[C@]2(OC=CC2OC(C)=O)O1 (stereo partly drawn) | 4.2 | 4.1 | 5.2 | Dose-dependent effect
CC#CC#C/C=C1/C=CC2(CCC(OC)O2)O1 (racemic) [FLOSCULIN C] | 16.7 | 10.8 | 16.9 | 
CC#CC#C/C=C1\C=C[C@@]2(CC=CO2)O1 | 6.1 | 4.7 | 8.4 | 

From ChEMBL document CHEMBL1157263, “Cytotoxic diacetylenic spiroketal enol ethers from Plagius flosculosus” (J Nat Prod, 2006)
